# Published values of several laboratories.
# Compare with care: the assays were run in different laboratories.
# Target: Mitogen-activated protein kinase kinase kinase 9 (MAP3K9, Homo sapiens, UniProt P80192)
SMILES,test,setting,measurement,result
Cn1cc(-c2cccc(N3CCc4c(sc5c4CC(C)(C)C5)C3=O)c2CO)cc(Nc2ccncn2)c1=O,"enzyme activity, inhibitor",1 µM,inhibition,-3%
CC(C)(C)c1cc(C=C(C#N)C#N)cc(Br)c1O,"enzyme activity, inhibitor",0.5 µM,remaining activity,90.2%
Cc1nn(C)cc1-c1nc2c(N3CCN(Cc4ccc(Cl)cc4)CC3)c(Cl)cnc2[nH]1,"binding, competition with immobilised ligand",1 µM,remaining binding,15%
Cn1cc(-c2cc(F)cc(N3CCn4c(cc5c4CCCC5)C3=O)c2CO)cc(Nc2ccc(N3CCN(C4COC4)CC3)cn2)c1=O,"enzyme activity, inhibitor",0.1 µM,inhibition,4%
Cn1cncc1[C@](O)(COc1ccc(C#N)cc1-c1ccc(OC(F)(F)F)cc1)c1ccc(C#N)cc1,"cell-free assay, competition with immobilised ligand",1 µM,remaining binding,81%
COc1cc(Nc2ncc(F)c(Nc3ccc4c(n3)NC(=O)C(C)(C)O4)n2)cc(OC)c1OC,"binding, competition with immobilised ligand",10 µM,inhibition,99%
C#Cc1n[nH]c2c(-c3cn([C@@H](C)c4ccccn4)c(=O)[nH]c3=O)cc(F)cc12,"enzyme activity, inhibitor",0.1 µM,inhibition,8%
O=c1[nH]c2ccccc2n1C1CCN(Cc2ccc(-c3[nH]c4cc5ncnc5cc4nc3-c3ccccc3)cc2)CC1,cell-free assay,0.5 µM,remaining signal,93.9%
Nc1ncc(-c2nc(N3CCOCC3)nc(N3CCOCC3)n2)c(C(F)F)n1,"binding, competition with immobilised ligand",10 µM,remaining binding,42%
COc1ncccc1-c1cnn2ccc(N3CCN(C(=O)OC(C)C)CC3)nc12,"binding, competition with immobilised ligand",1 µM,remaining binding,100%
N#CC1(c2ccccn2)CCN(Cc2cc(C(=O)O)c(=O)n3ccccc23)CC1,"cell-free assay, competition with immobilised ligand",1 µM,remaining binding,92%
C#Cc1n[nH]c2c(-c3cn([C@@H](C)c4ccccc4)c(=O)[nH]c3=O)cc(F)cc12,"enzyme activity, inhibitor",0.1 µM,inhibition,11%
